Laboratory results reported in ChEMBL document CHEMBL1155641, “Cytotoxic cembrenolides and steroids from the formosan soft coral Sarcophyton crassocaule” (2000).
In brackets after ≈: the same amount, converted by molar mass.

Assays:
Format in all cases: functional
Settings in all cases: read-out: ED50 (the source's name)
[1] = system: A549; test: Cytotoxicity against human A549 cells
In short: (§1)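 Human A549 lung adenocarcinoma and HT-29 colon adenocarcinoma cell lines from the American Type Culture Collection. Cytotoxicity assay run per a previously described procedure.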

[2] = system: P388; test: Cytotoxicity against mouse P388 cells
In short: (§2)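 Human KB epidermoid carcinoma and mouse P-388 lymphocytic leukemia cells came from an academic laboratory (University of Illinois at Chicago). Cytotoxicity assay run per a previously described procedure.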

[3] = system: KB; test: Cytotoxicity against human KB cells; in short: as §2
[4] = system: HT-29; test: Cytotoxicity against human HT29 cells; in short: as §1

| SMILES | EC50 [1] [µg/mL] | EC50 [2] [µg/mL] | EC50 [3] [µg/mL] | EC50 [4] [µg/mL] |
| --- | --- | --- | --- | --- |
| C=C1C(=O)O[C@H]2[C@H]1C[C@@H]1O[C@@]1(C)CC/C=C(\C)CC/C=C(\C)[C@@H]2OC(C)=O | 4.66 (≈ 12.4 µM) | 0.38 (≈ 1.01 µM) | 7.39 (≈ 19.7 µM) | 5.67 (≈ 15.1 µM) |
| CC(C)[C@@H](C)CC[C@@H](C)[C@H]1CC[C@H]2[C@@H]3C[C@@H](O)[C@@]4(O)C[C@@H](O)CC[C@]4(C)[C@H]3CC[C@]12C | 6.26 (≈ 14.4 µM) | 0.14 (≈ 0.322 µM) | 5.38 (≈ 12.4 µM) | 8.35 (≈ 19.2 µM) |
| CC(=O)OC(C)(C)[C@H](C)CC[C@@H](C)[C@H]1CC[C@H]2[C@@H]3C[C@@H](O)[C@@]4(O)C[C@@H](O)CC[C@]4(C)[C@H]3CC[C@]12C | 22.4 (≈ 45.5 µM) | 3.96 (≈ 8.04 µM) | 26.8 (≈ 54.5 µM) | 4.32 (≈ 8.77 µM) |
| C=C1C(=O)O[C@H]2/C=C(\C)CC[C@H](OC(C)=O)[C@@]3(C)CC[C@H](OO3)/C(C)=C\C[C@@H]12 [DENTICULATOLIDE] | 6.46 (≈ 16.5 µM) | 0.15 (≈ 0.384 µM) | 6.29 (≈ 16.1 µM) | 5.78 (≈ 14.8 µM) |
| C=C1C(=O)O[C@@H]2C/C(C)=C/CC/C(C)=C/CC[C@]3(C)O[C@H]3C[C@@H]12 [SARCOCRASSOLIDE] | 8.31 (≈ 26.3 µM) | 0.16 (≈ 0.506 µM) | 9.15 (≈ 28.9 µM) | 7.55 (≈ 23.9 µM) |
